Results: PubChem BioAssay
The source made the active and inactive calls.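 The calls were made as follows, unless noted: active = GFP response above 150% of the DMSO level; inconclusive = fewer than 70 events counted for a yeast strain; inactive = the rest.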

How the values were obtained:
[1] = RPL19A-GFP modulators, yeast TOR pathway, confirmation, cell-based, S. cerevisiae, flow cytometry, cherry picks, mother/daughter gates (AID 2270;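 active = GFP response below 50% of the DMSO control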); settings: S. cerevisiae RPL19A-GFP strain, 3 h, at 10 µM, stronger effect = lower value, 100 = same GFP as DMSO wells
[2] = LAP4-GFP expression modulators in yeast, confirmation, cell-based, cherry picks, flow cytometry, mother/daughter gates (AID 2271;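 active = GFP response above 150% of the DMSO control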;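 also: ratio of sample to DMSO plate mean so 100% equals DMSO level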); settings: S. cerevisiae LAP4-GFP strain, 3 h, at 10 µM, stronger effect = higher value, 100 means same as DMSO control
How it was run: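 material = Alexa 633-stained baker's yeast GFP-fusion strain | amount = 0.2 OD600 cells | schedule = 30 °C, 3 h compound incubation, rotating | signal = GFP by flow cytometry | measure = per-gate (all, mother, daughter) GFP response vs DMSO | controls = positive rapamycin (400 ng/mL), negative DMSO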

[3] = modulators of MEP2-GFP levels in yeast, confirmation, S. cerevisiae, flow cytometry GFP, cherry picks (AID 2272;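 active = GFP response above 150% of the DMSO control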;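 also: ratio of well signal to plate DMSO mean so 100% equals DMSO level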); settings: S. cerevisiae MEP2-GFP strain, 3 h, at 10 µM, stronger effect = higher value
[4] = AGP1-GFP expression modulators, hit retest, confirmation, cell-based, flow cytometry, S. cerevisiae, cherry picks (AID 2273);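 also: median GFP channel fluorescence over the whole cell population gate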; settings: S. cerevisiae AGP1-GFP strain, 3 h, at 10 µM
[5] = modulators of CIT2-GFP expression in yeast, confirmation, S. cerevisiae, GFP fusion, cherry picks, mother/daughter gates (AID 2274); settings: S. cerevisiae CIT2-GFP strain, flow cytometry, 3 h, at 10 µM, stronger effect = higher value
[6] = measured here: daughter cell gate
[7] = measured here: mother cell gate
[8] = measured here: daughter cell gate response
[9] = measured here: mother cell gate response

| Compound | GFP response vs DMSO [1] | GFP response vs DMSO [1, 6] [%] | GFP response vs DMSO [1, 7] [%] | GFP response relative to DMSO [2] | GFP response relative to DMSO [2, 8] [%] | GFP response relative to DMSO [2, 9] [%] | GFP response vs DMSO [3] | GFP response, % of DMSO [4] | GFP response, % of DMSO [5] | GFP response, % of DMSO [5, 6] [%] | GFP response, % of DMSO [5, 7] [%] |
| --- | --- | --- | --- | --- | --- | --- | --- | --- | --- | --- | --- |
| O=C1c2cccc3cccc(c23)C(=O)N1c1nccs1 | 103% (inactive) | 102 | 104 | 116% (inactive) | 117 | 112 | 133% (inactive) | 106% (inactive) | 130% (inactive) | 132 | 131 |
| CCCc1[nH]nc2c1C(c1ccc(OC)cc1OC)C(C#N)=C(N)O2 (stereo unspecified) | 99.8% (inactive) | 99.9 | 99.8 | 92.8% (inactive) | 91.2 | 95.1 | 105% (inactive) | 90.4% (inactive) | 94% (inactive) | 89.9 | 91.4 |
| C=CCn1c(=O)c(C(=O)NCCc2ccccc2)c(O)c2ccccc21 | 98.4% (inactive) | 98.9 | 100 | 90.2% (inactive) | 89.6 | 91.9 | 96.2% (inactive) | 102% (inactive) | 99.7% (inactive) | 99.1 | 101 |
| Cc1ccc(/C=c2\sc3nc(-c4cccs4)nn3c2=O)o1 | 98.6% (inactive) | 95.9 | 95.4 | 128% (inactive) | 117 | 131 | 163% (inactive) | 95.4% (inactive) | 104% (inactive) | 101 | 104 |
| CSC(SC)=C(C#N)C(=O)c1ccccc1 | 102% (inactive) | 98.6 | 99.8 | 128% (inactive) | 117 | 129 | 103% (inactive) | 96.3% (inactive) | 93% (inactive) | 92 | 93.2 |
| COc1ccc(N2C(=O)C(Cl)=C(Nc3ccccc3O)C2=O)cc1 | 99.6% (inactive) | 98.8 | 100 | 102% (inactive) | 101 | 103 | 112% (inactive) | 98.8% (inactive) | 100% (inactive) | 95.6 | 99.3 |
| O=[N+]([O-])/C=C/c1cn(Cc2ccccc2)c2ccccc12 | 103% (inactive) | 98.1 | 98.2 | 134% (inactive) | 131 | 138 | 102% (inactive) | 98.3% (inactive) | 96.5% (inactive) | 94.8 | 91.2 |
| CNC(=O)/C(C#N)=C/c1c(N(Cc2ccccc2)Cc2ccccc2)nc2ccccn2c1=O | 97.3% (inactive) | 98.1 | 96.9 | 100% (inactive) | 99 | 101 | 93.1% (inactive) | 104% (inactive) | 100% (inactive) | 101 | 99.3 |
| CC(=O)Nc1ccc(NC(=O)CSc2ncc(C(=O)Nc3ccccc3)c(=O)n2C)cc1 | 96.6% (inactive) | 97.1 | 99.1 | 97% (inactive) | 97.5 | 97.3 | 96.8% (inactive) | 103% (inactive) | 105% (inactive) | 103 | 104 |
| CS/C(N)=N/N=C/c1ccc2c(c1)OCO2 | 97.8% (inactive) | 98.9 | 97.7 | 106% (inactive) | 102 | 108 | 100% (inactive) | 102% (inactive) | 103% (inactive) | 103 | 102 |
| COc1ccc(-n2c(N)c(C(=O)Nc3c(C)n(C)n(-c4ccccc4)c3=O)c3nc4ccccc4nc32)cc1 | 97.4% (inactive) | 94.4 | 98.1 | 99.5% (inactive) | 99.1 | 99.4 | 103% (inactive) | 102% (inactive) | 94.4% (inactive) | 93.8 | 94.4 |
| CC(=O)N(\C=C/C=C/C=C1\Sc2ccccc2C1=O)c1ccccc1 | 110% (inactive) | 106 | 108 | 153% (active) | 145 | 152 | 238% (active) | 112% (inactive) | 131% (inactive) | 128 | 131 |
| CN1C(=O)c2cccc3c(Cl)ccc(c23)C1=O | 97.8% (inactive) | 95.7 | 98 | 107% (inactive) | 107 | 107 | 105% (inactive) | 92.4% (inactive) | 97.3% (inactive) | 95.6 | 98.1 |
| CCOC(=O)c1cnn(-c2cc(C)nc3c(-c4ccccc4)cnn23)c1N | 96.7% (inactive) | 98.1 | 95.4 | 92.9% (inactive) | 92.9 | 94.4 | 103% (inactive) | 89.3% (inactive) | 98.6% (inactive) | 97.6 | 98.2 |
| CCOC(=O)c1csc(Nc2nc3ccc(F)cc3s2)n1 | 94.6% (inactive) | 95.2 | 94.2 | 103% (inactive) | 102 | 104 | 99% (inactive) | 93.4% (inactive) | 95.9% (inactive) | 97.4 | 95.6 |
| CN1CCN(C(=O)CC2C(=O)NCCN2Cc2ccc(-c3ccccc3)cc2)CC1 (stereo unspecified) | 96.2% (inactive) | 96.2 | 98.5 | 100% (inactive) | 102 | 99.5 | 97.5% (inactive) | 99.7% (inactive) | 97.8% (inactive) | 100 | 99.1 |
